Active and inactive are the calls of the source. The calls are words filed in the database; no cut-off is given here.
Tests used:
Human alphaherpesvirus 1 [1] = assay: Antiviral activity against wild type Herpes simplex virus 1 KOS infected in HEL cells assessed as inhibition of virus-induced cytopathic effect; assay type: functional, cell-based; conditions: Human alphaherpesvirus 1, KOS
Human alphaherpesvirus 2 = assay: Antiviral activity against Herpes simplex virus 2 G infected in HEL cells assessed as inhibition of virus-induced cytopathic effect; assay type: functional, cell-based; conditions: Human alphaherpesvirus 2, strain G
Procedure, shortened: (§1)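 Confluent cell monolayers were infected with 100 CCID50 of virus (1 CCID50 = dose infecting 50% of cultures) and incubated with varying compound concentrations. Cytopathicity was scored once complete in untreated infected controls.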

Human alphaherpesvirus 1 [2] = assay: Antiviral activity against thymidine kinase-deficient ACV-resistant Herpes simplex virus 1 KOS infected in HEL cells assessed as inhibition of virus-induced cytopathic effect; assay type: functional, cell-based; conditions: Human alphaherpesvirus 1, KOS
Human alphaherpesvirus 3 [3] = assay: Antiviral activity against wild type thymidine kinase expressing Varicella-Zoster virus Oka infected in HEL cells assessed as inhibition of virus-induced plaque formation; assay type: functional, cell-based; conditions: Human alphaherpesvirus 3, Oka
Procedure, shortened: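 Confluent HEL cultures were inoculated with 20 PFU of VZV and incubated with varying compound concentrations. Plaques were counted once formation was complete in untreated infected controls.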

Human alphaherpesvirus 3 [4] = assay: Antiviral activity against wild type thymidine kinase-deficient Varicella-Zoster virus 07-1 infected in HEL cells assessed as inhibition of virus-induced plaque formation; assay type: functional, cell-based; conditions: Human alphaherpesvirus 3, 07-1, HEL
Procedure, shortened: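 HEL fibroblast monolayers were infected with 20 PFU of VZV and kept with varying compound concentrations. Plaques were counted once formation was complete in untreated infected controls.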

Human betaherpesvirus 5 [5] = assay: Antiviral activity against Human cytomegalovirus AD169 infected in HEL cells assessed as inhibition of virus-induced cytopathic effect; assay type: functional, cell-based; conditions: Human betaherpesvirus 5, AD169, HEL; procedure, shortened: as §1
Human betaherpesvirus 5 [6] = assay: Antiviral activity against Human cytomegalovirus Davis infected in HEL cells assessed as inhibition of virus-induced cytopathic effect; assay type: functional, cell-based; conditions: Human betaherpesvirus 5, Davis; procedure, shortened: as §1
Vaccinia virus = assay: Antiviral activity against Vaccinia virus Lederle infected in HEL cells assessed as inhibition of virus-induced cytopathic effect; assay type: functional, cell-based; conditions: Orthopoxvirus vaccinia
HEL = assay: Cytotoxicity against HEL cells assessed as reduction in cell growth after 3 days by coulter counter method; assay type: cell-based; conditions: human, hel, 72 h
Procedure, shortened: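 HEL cells were seeded at 5 × 10³ cells/well and grown for 24 h, then given medium containing graded compound concentrations. After 3 days at 37 °C, cells were counted by Coulter counter.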

[7] = tested on: Vesicular stomatitis virus; assay: Antiviral activity against Vesicular stomatitis virus infected in HEL cells assessed as inhibition of virus-induced cytopathic effect; assay type: functional, cell-based
Coxsackievirus B4 = assay: Antiviral activity against Coxsackie virus B4 infected in human HeLA cells assessed as inhibition of virus-induced cytopathic effect; assay type: functional, cell-based; procedure, shortened: as §1
[8] = Antiviral activity against Respiratory syncytial virus A strain long infected in human HeLA cells assessed as inhibition of virus-induced cytopathic effect; assay type: functional, cell-based; procedure, shortened: as §1
Human respirovirus 3 = assay: Antiviral activity against Parainfluenza virus 3 infected in African green monkey Vero cells assessed as inhibition of virus-induced cytopathic effect; assay type: functional; procedure, shortened: as §1
[9] = tested on: Mammalian orthoreovirus 1; assay: Antiviral activity against Reovirus-1 infected in African green monkey Vero cells assessed as inhibition of virus-induced cytopathic effect; assay type: functional; procedure, shortened: as §1
Sindbis virus = assay: Antiviral activity against Sindbis virus infected in African green monkey Vero cells assessed as inhibition of virus-induced cytopathic effect; assay type: functional; procedure, shortened: as §1
Punta Toro virus = assay: Antiviral activity against Punta Toro virus infected in African green monkey Vero cells assessed as inhibition of virus-induced cytopathic effect; assay type: functional; procedure, shortened: as §1
Feline coronavirus = assay: Antiviral activity against Feline coronavirus infected in CRFK cells assessed as inhibition of virus-induced cytopathic effect; assay type: functional, cell-based
Influenza A virus = assay: Antiviral activity against Influenza A virus (H1N1) infected in HEL cells assessed as inhibition of virus-induced cytopathic effect; assay type: functional, cell-based
Influenza A virus H3N2 = assay: Antiviral activity against Influenza A virus H3N2 infected in HEL cells assessed as inhibition of virus-induced cytopathic effect; assay type: functional, cell-based
Influenza B virus = assay: Antiviral activity against influenza B virus infected in HEL cells assessed as inhibition of virus-induced cytopathic effect; assay type: functional, cell-based
[10] = Selectivity index, ratio of CC50 for HEL cells to EC50 for Human cytomegalovirus AD169 infected in HEL cells; assay type: toxicity, cell-based; conditions: read-out: Ratio CC50/EC50
[11] = Selectivity index, ratio of CC50 for HEL cells to EC50 for wild type Herpes simplex virus 1 KOS infected in HEL cells; assay type: toxicity, cell-based; conditions: human, read-out: Ratio CC50/EC50
Procedure, shortened: (§2)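 EC50 is the concentration halving cytopathicity in HEL cells infected with 100 CCID50 HSV. […] Cells were counted by Coulter counter, and CC50 was read from plots of cell number (% of untreated) versus concentration. SI = CC50/EC50.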

[12] = Selectivity index, ratio of CC50 for HEL cells to EC50 for Herpes simplex virus 2 G infected in HEL cells; assay type: toxicity, cell-based; conditions: human, read-out: Ratio CC50/EC50; procedure, shortened: as §2
[13] = Selectivity index, ratio of CC50 for HEL cells to EC50 for thymidine kinase-deficient ACV-resistant Herpes simplex virus 1 KOS infected in HEL cells; assay type: toxicity, cell-based; conditions: human, read-out: Ratio CC50/EC50; procedure, shortened: as §2
[14] = Selectivity index, ratio of CC50 for HEL cells to EC50 for wild type thymidine kinase expressing Varicella-Zoster virus Oka infected in HEL cells; assay type: toxicity, cell-based; conditions: human, read-out: Ratio CC50/EC50
[15] = Selectivity index, ratio of CC50 for HEL cells to EC50 for wild type thymidine kinase-deficient Varicella-Zoster virus 07-1 infected in HEL cells; assay type: toxicity, cell-based; conditions: human, read-out: Ratio CC50/EC50
[16] = Selectivity index, ratio of CC50 for HEL cells to EC50 for Human cytomegalovirus Davis infected in HEL cells; assay type: toxicity, cell-based; conditions: read-out: Ratio CC50/EC50

SMILES	EC50 (Human alphaherpesvirus 1 [1])	EC50 (Human alphaherpesvirus 2)	EC50 (Human alphaherpesvirus 1 [2])	EC50 (Human alphaherpesvirus 3 [3])	EC50 (Human alphaherpesvirus 3 [4])	EC50 (Human betaherpesvirus 5 [5])	EC50 (Human betaherpesvirus 5 [6])	EC50 (Vaccinia virus)	CC50 (HEL)	Activity [7]	Activity (Coxsackievirus B4)	Activity [8]	Activity (Human respirovirus 3)	Activity [9]	Activity (Sindbis virus)	Activity (Punta Toro virus)	Activity (Feline coronavirus)	Activity (Influenza A virus)	Activity (Influenza A virus H3N2)	Activity (Influenza B virus)	also measured
CC(C)(C)C(=O)OCOP(=O)(O)COCCn1cnc(N)nc1=O	142 µM	142 µM	131 µM	40.7 µM	128 µM	123 µM	116 µM	> 275 µM	> 275 µM	inactive	inactive	inactive	inactive	inactive	inactive	inactive	inactive	inactive	inactive	inactive	–
COP(=O)(O)COCCn1cnc(N)nc1=O	> 100 µM	> 100 µM	> 100 µM	> 100 µM	> 100 µM	> 100 µM	> 100 µM	> 100 µM	> 100 µM	inactive	inactive	inactive	inactive	inactive	inactive	inactive	inactive	inactive	inactive	inactive	–
CC(C)(C)C(=O)OCOP(=O)(O)COCCOc1cc(N)nc(N)n1	39.5 µM	29 µM	54 µM	2.54 µM	5.91 µM	> 100 µM	> 100 µM	> 100 µM	≥ 100 µM	inactive	inactive	inactive	inactive	inactive	inactive	inactive	inactive	inactive	inactive	inactive	–
CCOC(=O)[C@H](C)NP(=O)(COCCOc1cc(N)nc(N)n1)N[C@@H](C)C(=O)OCC	3.9 µM	3.46 µM	6.3 µM	0.56 µM	1.69 µM	28.4 µM	17 µM	157 µM	25.9 µM	inactive	inactive	inactive	inactive	inactive	inactive	inactive	inactive	inactive	inactive	inactive	selectivity ratio [10]: ≤ 1; selectivity ratio [11]: 4 to 15; selectivity ratio [12]: 4 to 15; selectivity ratio [13]: 4 to 15; selectivity ratio [14]: 15 to 52; selectivity ratio [15]: 15 to 52; selectivity ratio [16]: ≤ 1
CC(C)(C)C(=O)OCOP(=O)(COCCn1cnc(N)nc1=O)OCOC(=O)C(C)(C)C	0.84 µM	1.26 µM	0.73 µM	0.65 µM	1.32 µM	3.24 µM	0.97 µM	152 µM	46 µM	inactive	inactive	inactive	inactive	inactive	inactive	inactive	inactive	inactive	inactive	inactive	selectivity ratio [10]: 14 to 47; selectivity ratio [11]: 37 to 63; selectivity ratio [12]: 37 to 63; selectivity ratio [13]: 37 to 63; selectivity ratio [14]: 35 to 71; selectivity ratio [15]: 35 to 71; selectivity ratio [16]: 14 to 47

From ChEMBL document CHEMBL4043131, “New prodrugs of two pyrimidine acyclic nucleoside phosphonates: Synthesis and antiviral activity” (Bioorg Med Chem, 2017)
